# pKd, pKi: −log10 of the molar value. Activity calls are given as the source filed them. No cut-off for these calls is given here.
# What was measured:
# [1] = Binding affinity to pyridoxal-phosphate
# Ornithine decarboxylase [2] = molecular target: T1, Ornithine decarboxylase (Bos taurus, UniProt P27117); test: Competitive inhibition of bull prostate ornithine decarboxylase using DL-[1-14C]ornithine as substrate after 1 hr by dixon plot analysis; parameters: species or system Prostate gland
# T1 sequence (P27117 whole entry): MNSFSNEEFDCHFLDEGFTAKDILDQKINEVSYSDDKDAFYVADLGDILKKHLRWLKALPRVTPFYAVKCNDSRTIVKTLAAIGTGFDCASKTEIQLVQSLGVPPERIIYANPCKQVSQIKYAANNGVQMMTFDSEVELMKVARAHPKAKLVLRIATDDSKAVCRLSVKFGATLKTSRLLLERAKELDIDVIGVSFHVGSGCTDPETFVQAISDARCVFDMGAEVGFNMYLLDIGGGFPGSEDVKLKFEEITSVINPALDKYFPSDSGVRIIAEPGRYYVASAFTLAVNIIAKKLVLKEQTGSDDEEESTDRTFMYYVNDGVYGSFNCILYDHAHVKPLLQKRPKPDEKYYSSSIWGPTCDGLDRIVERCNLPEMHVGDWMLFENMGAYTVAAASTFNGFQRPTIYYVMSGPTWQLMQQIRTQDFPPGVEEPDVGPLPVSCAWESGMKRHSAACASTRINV
# Summary of the method: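 Bull prostate ODC purified ~fourfold: homogenized at 4 °C in Tris-HCl 10 mM pH 7.2, sucrose, EDTA, DTT 5 mM, PLP 0.1 mM; 20000g and 105000g spins, 20–50% (NH4)2SO4 cut, dialysis. Assay in 0.95 mL Tris-HCl pH 7.2 with PLP 0.1 µmol, DTT 5 µmol, DL-[1-14C]ornithine 0.043 µmol, L-ornithine 0.8 µmol; 14CO2 counted after 1 h at 37 °C; KI from Dixon plots, least-squares fit.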
# Ornithine decarboxylase [3] = molecular target: T2, Ornithine decarboxylase (Rattus norvegicus, UniProt P09057); test: Competitive inhibition of rat liver ornithine decarboxylase using DL-[1-14C]ornithine as substrate after 1 hr by dixon plot analysis
# T2 sequence (P09057 whole entry): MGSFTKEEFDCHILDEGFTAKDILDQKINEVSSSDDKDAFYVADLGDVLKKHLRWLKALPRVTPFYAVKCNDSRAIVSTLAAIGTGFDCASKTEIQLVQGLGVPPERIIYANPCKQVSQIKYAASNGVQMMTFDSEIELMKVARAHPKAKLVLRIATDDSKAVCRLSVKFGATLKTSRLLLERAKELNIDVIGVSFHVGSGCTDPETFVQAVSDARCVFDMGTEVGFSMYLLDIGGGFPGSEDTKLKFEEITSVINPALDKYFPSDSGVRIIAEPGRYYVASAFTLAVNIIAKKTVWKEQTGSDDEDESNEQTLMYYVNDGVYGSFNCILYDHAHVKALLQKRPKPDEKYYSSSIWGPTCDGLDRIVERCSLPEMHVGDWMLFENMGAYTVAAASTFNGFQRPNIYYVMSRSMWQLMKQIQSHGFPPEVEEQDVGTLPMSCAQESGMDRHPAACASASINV
# Summary of the method: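 ODC from livers of rats given thioacetamide 18 h before sacrifice, ~tenfold purified by acid treatment at pH 4.6. Incubation: sodium phosphate pH 7.1, PLP 0.1 µmol, DTT 5 µmol, DL-[1-14C]ornithine 0.043 µmol plus L-ornithine 0.8 µmol in 0.95 mL; 14CO2 release after 1 h at 37 °C; KI from Dixon plots by least-squares fit.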
# Ornithine decarboxylase [4] = molecular target: T2, Ornithine decarboxylase; test: Competitive inhibition of ornithine decarboxylase in rat HTC cells using DL-[1-14C]ornithine as substrate after 1 hr by dixon plot analysis; format: cell-based; conditions: for pKi: read-out: Ki
# Summary of the method: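 HTC hepatoma cell ODC; sodium phosphate pH 7.1 assay with PLP 0.1 µmol, DTT 5 µmol, DL-[1-14C]ornithine 0.043 µmol, L-ornithine 0.8 µmol, final 0.95 mL; enzyme added to start; 14CO2 measured after 1 h at 37 °C. KI from Dixon plots, or for some values from ID50 at ornithine equal to KM, taking KI = ID50/2.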
# [5] = molecular target: T3, Ornithine decarboxylase (Rattus norvegicus) (UniProt P09057); test: Inhibition of rat prostate ornithine decarboxylase at 10 mM; conditions: Prostate gland
# T3 sequence (whole entry): T2 sequence (P09057 whole entry)
# [6] = molecular target: T3, Ornithine decarboxylase (Rattus norvegicus); test: Competitive inhibition of rat liver ornithine decarboxylase using DL-[1-14C]ornithine as substrate at 0.25 mM after 1 hr by dixon plot analysis
# [7] = molecular target: Ornithine decarboxylase (Bos taurus); test: Inhibition of bull prostate ornithine decarboxylase
# [8] = molecular target: T3, Ornithine decarboxylase (Rattus norvegicus); test: Competitive inhibition of rat liver ornithine decarboxylase using DL-[1-14C]ornithine as substrate at 4 mM after 1 hr by dixon plot analysis
# [9] = molecular target: T3, Ornithine decarboxylase (Rattus norvegicus); test: Competitive inhibition of rat liver ornithine decarboxylase using DL-[1-14C]ornithine as substrate at 1 mM after 1 hr by dixon plot analysis
# [10] = molecular target: T3, Ornithine decarboxylase (Rattus norvegicus); test: Competitive inhibition of ornithine decarboxylase in rat HTC cells using DL-[1-14C]ornithine as substrate at 1 mM after 1 hr by dixon plot analysis; format: cell-based
# Ornithine decarboxylase [11] = molecular target: T2, Ornithine decarboxylase; test: Competitive inhibition of Sprague-Dawley rat prostate ornithine decarboxylase using DL-[1-14C]ornithine as substrate by liquid scintillation counting analysis; parameters: species or system Prostate gland
Compound,pKd [1],pKi (Ornithine decarboxylase [2]),pKi (Ornithine decarboxylase [3]),also measured
NCCCC(N)c1nnn[nH]1 (centres undefined),,4.15,3.92,pKi (Ornithine decarboxylase [4]): 3.85
N[C@H]1CC[C@](N)(C(=O)O)CC1,,,4.15,pKi (Ornithine decarboxylase [4]): 4.15
NCCC[C@@H](N)C(=O)O,,,,inhibition [5]: 25%
N[C@H]1CC[C@@](N)(C(=O)O)CC1,,,,inhibition [6]: inactive
NC/C=C/C(N)C(=O)O (racemic),,,,pKi [7]: 2.36
CC(N)(CCCCN)C(=O)O (racemic),,,,inhibition [8]: inactive
CC(N)(CCN)C(=O)O (racemic),,,,inhibition [8]: inactive
CN(C)CCCC(C)(N)C(=O)O (racemic),,,,inhibition [9]: inactive
NCCC(O)C(N)C(=O)O (racemic),,,,inhibition [10]: inactive
NCCCC(N)(CO)C(=O)O (racemic),,,,inhibition [9]: inactive
NCCC[C@H](N)C(=O)O [ORNITHINE],2.90,,,
NCCCCN [PUTRESCINE],3.10,,,

# Continued, in another order:
pKd [1],pKi (Ornithine decarboxylase [2]),pKi (Ornithine decarboxylase [3]),Compound,also measured
2.63,4.70,4.72,C[C@](N)(CCCN)C(=O)O,pKi (Ornithine decarboxylase [4]): 4.70
,3.00,2.89,C[C@@](N)(CCCN)C(=O)O,pKi (Ornithine decarboxylase [4]): 2.98
2.27,3.13,3.30,CNCCCC(C)(N)C(=O)O (racemic),
,,4.40,CC(N)(CCCN)C(=O)O (racemic),pKi (Ornithine decarboxylase [4]): 4.40
3.05,2.36,,CC(N)(CCCNCCCN)C(=O)O (racemic; 3),Ki (Ornithine decarboxylase [4]; htc): Not Active
,2.26,,CC(N)(CCCNCCCN)C(=O)O (racemic; 8),
3.15,2.52,,NCCCCNCCCN [SPERMIDINE],pKi (Ornithine decarboxylase [11]): 2.57
